Tests used:
Cathepsin S = Cathepsin S (Homo sapiens, UniProt P25774); experiment: Inhibition of human Cathepsin S
Procathepsin L = Procathepsin L (Homo sapiens, UniProt P07711); experiment: Inhibition of human Cathepsin L
Cathepsin L2 = molecular target: T1, Cathepsin L2 (Homo sapiens, UniProt O60911); experiment: Inhibition of human Cathepsin V
T1 sequence (O60911 whole entry): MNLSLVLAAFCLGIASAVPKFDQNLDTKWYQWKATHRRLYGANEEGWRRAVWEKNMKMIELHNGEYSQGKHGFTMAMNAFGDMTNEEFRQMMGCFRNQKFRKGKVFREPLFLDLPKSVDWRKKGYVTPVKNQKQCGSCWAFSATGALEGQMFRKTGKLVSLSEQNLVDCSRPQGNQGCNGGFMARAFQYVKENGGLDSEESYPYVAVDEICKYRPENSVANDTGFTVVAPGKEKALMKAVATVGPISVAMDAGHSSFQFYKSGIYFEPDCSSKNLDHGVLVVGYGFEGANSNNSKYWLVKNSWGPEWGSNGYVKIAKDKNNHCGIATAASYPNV

Chymase = molecular target: T2, Chymase (Homo sapiens, UniProt P23946); experiment: Inhibition of human Chymase
T2 sequence (P23946 whole entry): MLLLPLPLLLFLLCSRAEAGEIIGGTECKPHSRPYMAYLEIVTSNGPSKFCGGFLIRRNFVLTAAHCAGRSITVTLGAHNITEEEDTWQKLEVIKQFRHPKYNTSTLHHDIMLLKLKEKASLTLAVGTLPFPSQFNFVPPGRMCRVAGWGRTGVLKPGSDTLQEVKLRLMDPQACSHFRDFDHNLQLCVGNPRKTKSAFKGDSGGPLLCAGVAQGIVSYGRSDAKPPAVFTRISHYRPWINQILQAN

[1] = molecular target: Chymotrypsin-like elastase family member 1 (Homo sapiens, UniProt Q9UNI1); experiment: Inhibition of human Pancreatic elastase 1
Chymotrypsin-like elastase family member 1, sequence (Q9UNI1 whole entry): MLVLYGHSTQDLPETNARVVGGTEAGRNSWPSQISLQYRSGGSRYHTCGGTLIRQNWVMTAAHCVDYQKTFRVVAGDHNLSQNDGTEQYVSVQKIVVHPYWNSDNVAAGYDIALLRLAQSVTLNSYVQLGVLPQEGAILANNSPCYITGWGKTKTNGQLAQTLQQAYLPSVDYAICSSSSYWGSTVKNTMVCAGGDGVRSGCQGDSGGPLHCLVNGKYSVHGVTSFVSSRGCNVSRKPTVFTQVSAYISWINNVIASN

Neutrophil elastase = molecular target: T3, Neutrophil elastase (Homo sapiens, UniProt P08246); experiment: Inhibition of human Neutrophil elastase 2
T3 sequence (P08246 whole entry): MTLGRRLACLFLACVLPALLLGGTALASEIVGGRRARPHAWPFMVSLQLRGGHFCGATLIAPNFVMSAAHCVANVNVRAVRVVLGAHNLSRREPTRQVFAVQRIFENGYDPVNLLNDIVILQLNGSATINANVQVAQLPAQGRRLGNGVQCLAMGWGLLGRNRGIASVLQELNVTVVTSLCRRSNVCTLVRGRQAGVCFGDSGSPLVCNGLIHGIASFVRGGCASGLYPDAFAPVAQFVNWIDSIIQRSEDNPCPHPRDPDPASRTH

Cathepsin K = molecular target: T4, Cathepsin K (Homo sapiens, UniProt P43235); experiment: Inhibition of human Cathepsin K
T4 sequence (P43235 whole entry): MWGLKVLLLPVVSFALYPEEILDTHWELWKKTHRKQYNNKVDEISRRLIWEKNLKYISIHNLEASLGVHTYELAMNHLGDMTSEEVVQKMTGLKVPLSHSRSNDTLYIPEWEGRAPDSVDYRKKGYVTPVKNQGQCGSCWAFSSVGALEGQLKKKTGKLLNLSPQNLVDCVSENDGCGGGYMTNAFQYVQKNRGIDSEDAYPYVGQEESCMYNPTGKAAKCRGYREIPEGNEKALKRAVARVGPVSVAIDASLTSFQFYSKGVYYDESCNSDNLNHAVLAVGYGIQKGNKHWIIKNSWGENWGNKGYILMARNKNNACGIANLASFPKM

Cathepsin F = molecular target: T5, Cathepsin F (Homo sapiens, UniProt Q9UBX1); experiment: Inhibition of human Cathepsin F
T5 sequence (Q9UBX1 whole entry): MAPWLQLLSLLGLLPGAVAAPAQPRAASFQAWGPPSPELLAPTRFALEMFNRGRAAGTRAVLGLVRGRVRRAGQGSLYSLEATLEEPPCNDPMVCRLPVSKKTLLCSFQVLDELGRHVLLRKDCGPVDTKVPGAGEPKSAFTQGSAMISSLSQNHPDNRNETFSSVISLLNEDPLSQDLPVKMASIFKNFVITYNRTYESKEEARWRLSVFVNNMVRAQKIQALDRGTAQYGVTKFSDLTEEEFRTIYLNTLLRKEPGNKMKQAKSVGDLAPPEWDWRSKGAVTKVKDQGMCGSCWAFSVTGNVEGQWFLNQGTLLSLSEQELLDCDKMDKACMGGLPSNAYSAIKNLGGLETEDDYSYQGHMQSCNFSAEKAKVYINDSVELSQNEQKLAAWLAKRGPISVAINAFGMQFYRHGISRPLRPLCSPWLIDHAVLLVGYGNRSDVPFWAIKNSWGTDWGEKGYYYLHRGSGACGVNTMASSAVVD

Cathepsin B = Cathepsin B (Homo sapiens, UniProt P07858); experiment: Inhibition of human Cathepsin B
[2] = Cytotoxicity against […] cells; type: cell-based; settings: HB1
Hepatitis C virus [3] = experiment: Antiviral activity against Hepatitis C virus genotype 2a infected in […] cell by cell-based HCV replicon assay in presence of 10% fetal bovine serum; type: functional, organism-based, Hepacivirus hominis
Hepatitis C virus [4] = experiment: Antiviral activity against Hepatitis C virus genotype 1b infected in […] cell by cell-based HCV replicon assay in presence of 50% normal human serum; type: functional, organism-based, Hepacivirus hominis
Procedure, shortened: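 Stable genotype 1b (con1) replicon cell line HB1, assayed in the presence of 50% normal human serum.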

Hepatitis C virus [5] = experiment: Antiviral activity against Hepatitis C virus genotype 1b infected in […] cell by cell-based HCV replicon assay in presence of 10% fetal bovine serum; type: functional, organism-based, Hepacivirus hominis
Procedure, shortened: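 Stable genotype 1b (con1) replicon cell line HB1, assayed in medium with 10% fetal bovine serum.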

[6] = Inhibition of Hepatitis C virus genotype 2b NS3/4A protease activity; set-up: species or system Hepatitis C virus subtype 2b
Procedure, shortened: (§1)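 Recombinant NS3/4A protease was expressed in and purified from E. coli. Inhibition was measured by a time-resolved, internally quenched fluorescence assay at low enzyme concentration. Kis were reported.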

[7] = Inhibition of Hepatitis C virus genotype 2a NS3/4A protease activity; set-up: species or system Hepatitis C virus subtype 2a; procedure, shortened: as §1
Hepatitis C virus [8] = experiment: Inhibition of Hepatitis C virus genotype 1b NS3/4A protease activity; set-up: species or system Hepatitis C virus subtype 1b; procedure, shortened: as §1
[9] = Inhibition of Hepatitis C virus genotype 1a NS3/4A protease activity; set-up: species or system Hepatitis C virus subtype 1a; procedure, shortened: as §1
Serine protease 1 = Serine protease 1 (Homo sapiens, UniProt P07477); experiment: Inhibition of human Trypsin activity
Serine protease 1, sequence (P07477 whole entry): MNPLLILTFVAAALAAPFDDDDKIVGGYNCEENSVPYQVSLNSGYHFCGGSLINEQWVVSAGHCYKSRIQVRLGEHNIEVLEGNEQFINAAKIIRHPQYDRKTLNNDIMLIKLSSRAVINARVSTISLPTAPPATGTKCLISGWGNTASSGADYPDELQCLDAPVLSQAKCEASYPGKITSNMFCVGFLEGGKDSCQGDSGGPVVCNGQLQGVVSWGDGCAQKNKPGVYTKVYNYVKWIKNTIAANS

[10] = Inhibition of human Chymotrypsin

Cathepsin S, sequence (P25774 whole entry): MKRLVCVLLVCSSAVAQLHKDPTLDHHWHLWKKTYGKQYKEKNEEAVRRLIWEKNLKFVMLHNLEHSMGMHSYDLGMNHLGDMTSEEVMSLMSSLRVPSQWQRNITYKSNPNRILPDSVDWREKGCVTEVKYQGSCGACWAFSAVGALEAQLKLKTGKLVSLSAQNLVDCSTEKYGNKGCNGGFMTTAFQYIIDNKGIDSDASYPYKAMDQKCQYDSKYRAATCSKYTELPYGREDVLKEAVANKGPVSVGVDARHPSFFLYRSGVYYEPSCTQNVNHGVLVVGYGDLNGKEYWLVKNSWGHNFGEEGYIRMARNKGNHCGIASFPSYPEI
Procathepsin L, sequence (P07711 whole entry): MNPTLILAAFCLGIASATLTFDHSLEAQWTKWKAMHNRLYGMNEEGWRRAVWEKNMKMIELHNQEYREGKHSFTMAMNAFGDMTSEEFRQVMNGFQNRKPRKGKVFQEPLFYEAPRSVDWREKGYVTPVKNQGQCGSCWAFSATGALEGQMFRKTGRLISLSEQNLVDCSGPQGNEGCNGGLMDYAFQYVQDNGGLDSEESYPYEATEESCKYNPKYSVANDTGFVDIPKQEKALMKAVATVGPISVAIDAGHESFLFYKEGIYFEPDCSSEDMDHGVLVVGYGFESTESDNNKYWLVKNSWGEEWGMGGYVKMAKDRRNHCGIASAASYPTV

IC50 (Cathepsin S) [nM] | IC50 (Procathepsin L) [nM] | IC50 (Cathepsin L2) [nM] | IC50 (Chymase) [nM] | IC50 [1] [nM] | IC50 (Neutrophil elastase) [nM] | IC50 (Cathepsin K) [nM] | IC50 (Cathepsin F) [nM] | IC50 (Cathepsin B) [nM] | EC50 (Hepatitis C virus [3]) [nM] | EC50 (Hepatitis C virus [5]) [nM] | IC50 (Serine protease 1) [nM] | IC50 [10] [nM] | Compound | EC50 [2] [nM] | EC50 (Hepatitis C virus [4]) [nM] | Ki [6] [nM] | Ki [7] [nM] | Ki (Hepatitis C virus [8]) [nM] | Ki [9] [nM]
120 | 760 | 75 | 32 | > 10000 | > 10000 | 40 | 1100 | > 3300 | 170 | 480 |  |  | CC(C)(C)NC(=O)N[C@H](C(=O)N1C[C@H]2[C@@H]([C@H]1C(=O)NC(CC1CCC1)C(=O)C(N)=O)C2(C)C)C(C)(C)C (some centres undefined) [BOCEPREVIR] | > 50000 | 1180 | 21 | 25 | 28 | 21
300 | 3500 | 1350 | 26 | 30 | 8000 | 630 | > 10000 | 4400 | 390 | 1100 | > 10000 | 3000 | CCC[C@H](NC(=O)[C@@H]1[C@H]2CCC[C@H]2CN1C(=O)[C@@H](NC(=O)[C@@H](NC(=O)c1cnccn1)C1CCCCC1)C(C)(C)C)C(=O)C(=O)NC1CC1 [TELAPREVIR] | > 50000 | 8600 | 42 | 54 | 93 | 130

Compound | IC50 (Cathepsin S) [nM] | IC50 (Procathepsin L) [nM] | IC50 (Cathepsin L2) [nM] | IC50 (Chymase) [nM] | IC50 [1] [nM] | IC50 (Neutrophil elastase) [nM] | IC50 (Cathepsin K) [nM] | IC50 (Cathepsin F) [nM] | IC50 (Cathepsin B) [nM] | EC50 (Hepatitis C virus [3]) [nM] | EC50 (Hepatitis C virus [5]) [nM] | IC50 (Serine protease 1) [nM] | IC50 [10] [nM] | EC50 [2] [nM] | EC50 (Hepatitis C virus [4]) [nM] | Ki [6] [nM] | Ki [7] [nM] | Ki (Hepatitis C virus [8]) [nM] | Ki [9] [nM]
COc1ccc2c(O[C@@H]3C[C@H]4C(=O)N[C@]5(C(=O)O)C[C@H]5/C=C\CCCCC[C@H](NC(=O)OC5CCCC5)C(=O)N4C3)cc(-c3csc(NC(C)C)n3)nc2c1 [CILUPREVIR] |  |  |  |  |  |  |  |  |  | 27 | 3 |  |  | 50000 | 17 | 61 | 7 | 0.3 | 0.81

From ChEMBL document CHEMBL1240347, “MK-7009, a potent and selective inhibitor of hepatitis C virus NS3/4A protease” (Antimicrob Agents Chemother, 2010)
